Test results: ChEMBL document CHEMBL4689842, “EUbOPEN Chemogenomics Library wave 1” (2021)
Several values for one entry are separate records, joined by “and”; a condition that tells them apart may be missing. Equal entries are not always repeated.

System: HEK-293T
Assay: Multiplex assay against HEK293T;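 for Population Tubulin-Different-Phenotype (%): share of the cells with healthy nuclei that show this phenotype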
Assay type: toxicity, cell-based
Settings: human
Method in brief: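 Cells stained live at seeding with Hoechst33342, BioTracker Green Microtubule Cytoskeleton Dye, MitoTracker Red and Annexin V Alexa Fluor 680 were imaged on a CQ1 microscope at 37°C and 5% CO2 after compound addition. Their classification by CellPathfinder machine-learning gating ran from Hoechst high-intensity objects versus normal cells, to healthy, pyknosed or fragmented nuclei among normal cells, to mitotic or apoptotic among pyknosed cells. Tubulin, mitochondrial-mass and membrane-permeability phenotypes are per cents of healthy-nucleus cells.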

[1] = 12 h, 1 µM, compound concentration 1 uM, replicate 1
[2] = 12 h, 1 µM, compound concentration 1 uM, replicate 2
[3] = 12 h, 10 µM, compound concentration 10 uM, replicate 1
[4] = 12 h, 10 µM, compound concentration 10 uM, replicate 2
[5] = 24 h, 1 µM, compound concentration 1 uM, replicate 1
[6] = 24 h, 1 µM, compound concentration 1 uM, replicate 2
[7] = 24 h, 10 µM, compound concentration 10 uM, replicate 1
[8] = 24 h, 10 µM, compound concentration 10 uM, replicate 2
[9] = 48 h, 1 µM, compound concentration 1 uM, replicate 1
[10] = 48 h, 1 µM, compound concentration 1 uM, replicate 2
[11] = 48 h, 10 µM, compound concentration 10 uM, replicate 1
[12] = 48 h, 10 µM, compound concentration 10 uM, replicate 2

## CC(C)CC(=O)Nc1[nH]nc2c1CN(C(=O)C1CCN(C)CC1)C2(C)C [PHA-793887]
[1]
  Population Apoptotic (%): 21%
  Population Fragmented Nuclei (%): 10%
  Population Healthy Nuclei (%): 72%
  Population Hoechst High Intensity Objects (%): 8%
  Population Membrane Permeable-Phenotype (%): 5%
  Population Mitochondria Different-Phenotype (%): 4%
  Population Mitotic Cells (%): 78%
  Population Normal (%): 91%
  Population Pyknosed Nuclei (%): 17%
  Population Tubulin-Different-Phenotype (%): 2%
  Total Cell Count: 604
[2]
  Population Apoptotic (%): 20%
  Population Fragmented Nuclei (%): 9%
  Population Healthy Nuclei (%): 87%
  Population Hoechst High Intensity Objects (%): 2%
  Population Membrane Permeable-Phenotype (%): 1%
  Population Mitochondria Different-Phenotype (%): 6%
  Population Mitotic Cells (%): 80%
  Population Normal (%): 97%
  Population Pyknosed Nuclei (%): 3%
  Population Tubulin-Different-Phenotype (%): 4%
  Total Cell Count: 1420
[3]
  Population Apoptotic (%): 21%
  Population Fragmented Nuclei (%): 13%
  Population Healthy Nuclei (%): 69%
  Population Hoechst High Intensity Objects (%): 12%
  Population Membrane Permeable-Phenotype (%): 2%
  Population Mitochondria Different-Phenotype (%): 7%
  Population Mitotic Cells (%): 78%
  Population Normal (%): 87%
  Population Pyknosed Nuclei (%): 16%
  Population Tubulin-Different-Phenotype (%): 3%
  Total Cell Count: 585
[4]
  Population Apoptotic (%): 25%
  Population Fragmented Nuclei (%): 7%
  Population Healthy Nuclei (%): 89%
  Population Hoechst High Intensity Objects (%): 5%
  Population Membrane Permeable-Phenotype (%): 0%
  Population Mitotic Cells (%): 74%
  Population Normal (%): 94%
  Population Pyknosed Nuclei (%): 2%
  Population Tubulin-Different-Phenotype (%): 2%
  Total Cell Count: 1190
[5]
  Population Apoptotic (%): 27%
  Population Fragmented Nuclei (%): 9%
  Population Healthy Nuclei (%): 81%
  Population Hoechst High Intensity Objects (%): 4%
  Population Membrane Permeable-Phenotype (%): 7%
  Population Mitochondria Different-Phenotype (%): 3%
  Population Mitotic Cells (%): 72%
  Population Normal (%): 95%
  Population Pyknosed Nuclei (%): 9%
  Population Tubulin-Different-Phenotype (%): 4%
  Total Cell Count: 638
[6]
  Population Apoptotic (%): 11%
  Population Fragmented Nuclei (%): 23%
  Population Healthy Nuclei (%): 72%
  Population Hoechst High Intensity Objects (%): 3%
  Population Membrane Permeable-Phenotype (%): 2%
  Population Mitochondria Different-Phenotype (%): 2%
  Population Mitotic Cells (%): 88%
  Population Normal (%): 96%
  Population Pyknosed Nuclei (%): 3%
  Population Tubulin-Different-Phenotype (%): 6%
  Total Cell Count: 1935
[7]
  Population Apoptotic (%): 25%
  Population Fragmented Nuclei (%): 13%
  Population Healthy Nuclei (%): 70%
  Population Hoechst High Intensity Objects (%): 15%
  Population Membrane Permeable-Phenotype (%): 4%
  Population Mitochondria Different-Phenotype (%): 7%
  Population Mitotic Cells (%): 75%
  Population Normal (%): 84%
  Population Pyknosed Nuclei (%): 15%
  Population Tubulin-Different-Phenotype (%): 8%
  Total Cell Count: 545
[8]
  Population Apoptotic (%): 36%
  Population Fragmented Nuclei (%): 11%
  Population Healthy Nuclei (%): 86%
  Population Hoechst High Intensity Objects (%): 4%
  Population Membrane Permeable-Phenotype (%): 1%
  Population Mitotic Cells (%): 63%
  Population Normal (%): 95%
  Population Pyknosed Nuclei (%): 2%
  Population Tubulin-Different-Phenotype (%): 4%
  Total Cell Count: 1297

## Cc1cccc(CN2CCN(C(c3ccccc3)c3ccc(Cl)cc3)CC2)c1.Cl.Cl (centres undefined)
[1]
  Population Apoptotic (%): 52%
  Population Fragmented Nuclei (%): 13%
  Population Healthy Nuclei (%): 25%
  Population Hoechst High Intensity Objects (%): 19%
  Population Membrane Permeable-Phenotype (%): 0%
  Population Mitochondria Different-Phenotype (%): 73%
  Population Mitotic Cells (%): 47%
  Population Normal (%): 80%
  Population Pyknosed Nuclei (%): 60%
  Population Tubulin-Different-Phenotype (%): 39%
  Total Cell Count: 198
[2]
  Population Apoptotic (%): 9%
  Population Fragmented Nuclei (%): 6%
  Population Healthy Nuclei (%): 48%
  Population Hoechst High Intensity Objects (%): 3%
  Population Membrane Permeable-Phenotype (%): 10%
  Population Mitochondria Different-Phenotype (%): 25%
  Population Mitotic Cells (%): 90%
  Population Normal (%): 96%
  Population Pyknosed Nuclei (%): 44%
  Population Tubulin-Different-Phenotype (%): 18%
  Total Cell Count: 170
[3]
  Population Apoptotic (%): 69%
  Population Fragmented Nuclei (%): 10%
  Population Healthy Nuclei (%): 40%
  Population Hoechst High Intensity Objects (%): 16%
  Population Membrane Permeable-Phenotype (%): 3%
  Population Mitochondria Different-Phenotype (%): 96%
  Population Mitotic Cells (%): 30%
  Population Normal (%): 83%
  Population Pyknosed Nuclei (%): 49%
  Population Tubulin-Different-Phenotype (%): 85%
  Total Cell Count: 255
[4]
  Population Apoptotic (%): 42%
  Population Fragmented Nuclei (%): 8%
  Population Healthy Nuclei (%): 38%
  Population Hoechst High Intensity Objects (%): 3%
  Population Membrane Permeable-Phenotype (%): 6%
  Population Mitochondria Different-Phenotype (%): 73%
  Population Mitotic Cells (%): 57%
  Population Normal (%): 96%
  Population Pyknosed Nuclei (%): 53%
  Population Tubulin-Different-Phenotype (%): 69%
  Total Cell Count: 206
[5]
  Population Apoptotic (%): 51%
  Population Fragmented Nuclei (%): 11%
  Population Healthy Nuclei (%): 33%
  Population Hoechst High Intensity Objects (%): 17%
  Population Membrane Permeable-Phenotype (%): 1%
  Population Mitochondria Different-Phenotype (%): 73%
  Population Mitotic Cells (%): 48%
  Population Normal (%): 82%
  Population Pyknosed Nuclei (%): 55%
  Population Tubulin-Different-Phenotype (%): 43%
  Total Cell Count: 204
[6]
  Population Apoptotic (%): 10%
  Population Fragmented Nuclei (%): 6%
  Population Healthy Nuclei (%): 66%
  Population Hoechst High Intensity Objects (%): 4%
  Population Membrane Permeable-Phenotype (%): 7%
  Population Mitochondria Different-Phenotype (%): 26%
  Population Mitotic Cells (%): 89%
  Population Normal (%): 95%
  Population Pyknosed Nuclei (%): 26%
  Population Tubulin-Different-Phenotype (%): 33%
  Total Cell Count: 221
[7]
  Population Apoptotic (%): 75%
  Population Fragmented Nuclei (%): 11%
  Population Healthy Nuclei (%): 41%
  Population Hoechst High Intensity Objects (%): 15%
  Population Membrane Permeable-Phenotype (%): 0%
  Population Mitochondria Different-Phenotype (%): 96%
  Population Mitotic Cells (%): 24%
  Population Normal (%): 84%
  Population Pyknosed Nuclei (%): 46%
  Population Tubulin-Different-Phenotype (%): 87%
  Total Cell Count: 274
[8]
  Population Apoptotic (%): 59%
  Population Fragmented Nuclei (%): 6%
  Population Healthy Nuclei (%): 56%
  Population Hoechst High Intensity Objects (%): 3%
  Population Membrane Permeable-Phenotype (%): 6%
  Population Mitochondria Different-Phenotype (%): 87%
  Population Mitotic Cells (%): 40%
  Population Normal (%): 96%
  Population Pyknosed Nuclei (%): 37%
  Population Tubulin-Different-Phenotype (%): 81%
  Total Cell Count: 246
[9]
  Population Apoptotic (%): 49%
  Population Fragmented Nuclei (%): 18%
  Population Healthy Nuclei (%): 34%
  Population Hoechst High Intensity Objects (%): 17%
  Population Membrane Permeable-Phenotype (%): 2%
  Population Mitochondria Different-Phenotype (%): 47%
  Population Mitotic Cells (%): 50%
  Population Normal (%): 82%
  Population Pyknosed Nuclei (%): 47%
  Population Tubulin-Different-Phenotype (%): 34%
  Total Cell Count: 244
[10]
  Population Apoptotic (%): 15%
  Population Fragmented Nuclei (%): 10%
  Population Healthy Nuclei (%): 75%
  Population Hoechst High Intensity Objects (%): 4%
  Population Membrane Permeable-Phenotype (%): 5%
  Population Mitochondria Different-Phenotype (%): 7%
  Population Mitotic Cells (%): 84%
  Population Normal (%): 95%
  Population Pyknosed Nuclei (%): 13%
  Population Tubulin-Different-Phenotype (%): 20%
  Total Cell Count: 397
[11]
  Population Apoptotic (%): 61%
  Population Fragmented Nuclei (%): 13%
  Population Healthy Nuclei (%): 55%
  Population Hoechst High Intensity Objects (%): 12%
  Population Membrane Permeable-Phenotype (%): 2%
  Population Mitochondria Different-Phenotype (%): 89%
  Population Mitotic Cells (%): 38%
  Population Normal (%): 87%
  Population Pyknosed Nuclei (%): 31%
  Population Tubulin-Different-Phenotype (%): 83%
  Total Cell Count: 309
[12]
  Population Apoptotic (%): 44%
  Population Fragmented Nuclei (%): 7%
  Population Healthy Nuclei (%): 68%
  Population Hoechst High Intensity Objects (%): 4%
  Population Membrane Permeable-Phenotype (%): 4%
  Population Mitochondria Different-Phenotype (%): 67%
  Population Mitotic Cells (%): 55%
  Population Normal (%): 95%
  Population Pyknosed Nuclei (%): 24%
  Population Tubulin-Different-Phenotype (%): 71%
  Total Cell Count: 355

## CN1CCN(Cc2cc(NC(=O)c3ccc4c(c3)CN(c3ccccc3)CC4)cc(C(F)(F)F)c2)CC1
[1]
  Population Apoptotic (%): 37% and 18%
  Population Fragmented Nuclei (%): 18% and 16%
  Population Healthy Nuclei (%): 48% and 58%
  Population Hoechst High Intensity Objects (%): 35% and 18%
  Population Membrane Permeable-Phenotype (%): 16% and 8%
  Population Mitotic Cells (%): 62% and 81%
  Population Normal (%): 64% and 81%
  Population Pyknosed Nuclei (%): 32% and 24%
  Total Cell Count: 601 and 582
[2]
  Population Apoptotic (%): 20% and 14%
  Population Fragmented Nuclei (%): 4% and 5%
  Population Healthy Nuclei (%): 80% and 87%
  Population Mitochondria Different-Phenotype (%): 36% and 15%
  Population Mitotic Cells (%): 79% and 85%
  Population Normal (%): 89% and 97%
  Population Pyknosed Nuclei (%): 15% and 6%
  Total Cell Count: 1350 and 1353
[5]
  Population Apoptotic (%): 45% and 17%
  Population Fragmented Nuclei (%): 18% and 14%
  Population Healthy Nuclei (%): 63% and 71%
  Population Mitochondria Different-Phenotype (%): 35% and 12%
  Population Mitotic Cells (%): 54% and 82%
  Population Normal (%): 70% and 90%
  Population Pyknosed Nuclei (%): 18% and 14%
  Total Cell Count: 559 and 631
[6]
  Population Apoptotic (%): 11%
  Population Fragmented Nuclei (%): 13% and 16%
  Population Healthy Nuclei (%): 78% and 81%
  Population Mitotic Cells (%): 88%
  Population Normal (%): 89% and 96%
  Total Cell Count: 1856 and 2285
